Measured values as given in ChEMBL document CHEMBL4043171, “Chemoselective fluorination and chemoinformatic analysis of griseofulvin: Natural vs fluorinated fungal metabolites” (Bioorg Med Chem, 2017).
Activity calls are given as the source filed them. The calls are words filed in the database; no cut-off is given here.

Legend:
OVCAR-3 [1] = assay: Cytotoxicity against human OVCAR3 cells assessed as reduction in cell viability at 50 uM by cell titer 96 aqueous one solution cell proliferation assay; format: functional, cell-based
MDA-MB-231 = assay: Cytotoxicity against human MDA-MB-231 cells assessed as reduction in cell viability at 50 uM by cell titer 96 aqueous one solution cell proliferation assay; format: functional, cell-based
Nannizzia gypsea = assay: Antifungal activity against Microsporum gypseum at 25 ug/disc incubated for 5 days by agar disk diffusion method; format: functional; conditions: 120 h, read-out: DIZ
In short: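 Conidia of M. gypseum, kept on Sabouraud dextrose agar, were harvested in sterile water and adjusted to 0.5–1.0 OD at 600 nm (~10^5 cells/mL). The suspension was seeded onto Mueller-Hinton agar with 2% glucose and 0.5 µg/ml methylene blue. Compounds in DMSO were loaded at 25 µg per 6 mm paper disk. Inhibition-zone diameters (mm) were read after 5 d, as mean ± SD of four replicates.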

MDA-MB-435 [2] = assay: Cytotoxicity against human MDA-MB-435 cells assessed as reduction in cell viability at 50 uM by cell titer 96 aqueous one solution cell proliferation assay; format: functional, cell-based
OVCAR-3 [3] = assay: Cytotoxicity against human OVCAR3 cells assessed as reduction in cell viability by cell titer 96 aqueous one solution cell proliferation assay; format: functional, cell-based
MDA-MB-435 [4] = assay: Cytotoxicity against human MDA-MB-435 cells assessed as reduction in cell viability by cell titer 96 aqueous one solution cell proliferation assay; format: functional, cell-based
In short: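 Cells were grown in RPMI 1640 with 10% FBS and penicillin/streptomycin at 37°C under 5% CO2. Log-phase cells were trypsinized, washed twice, seeded at 5,000 per well and incubated overnight. Compounds were added at final 20, 4, 0.8, 0.16 and 0.032 µM in 0.5% DMSO and incubated for 72 h at 37 °C. Viability was read by MTS-type absorbance assay as % survival versus DMSO control. Vinblastine served as positive control.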

Huh7.5.1 = assay: Cytotoxicity against human Huh7.5.1 cells assessed as reduction in cell viability by ATPlite assay; conditions: Huh-7.5.1

Row | Compound | Activity (OVCAR-3 [1]) | Activity (MDA-MB-231) | zone of inhibition at 25 µg/disc (Nannizzia gypsea) [mm] | Activity (MDA-MB-435 [2]) | IC50 (OVCAR-3 [3]) [µM] | IC50 (MDA-MB-435 [4]) [µM] | IC50 (Huh7.5.1) [µM]
1 | COC1=CC(=O)C[C@@H](C)[C@]12Oc1c(Cl)c(O)cc(OC)c1C2=O | inactive | inactive | 0 | inactive |  |  | 
2 | COC1=CC(=O)C[C@@H](C)[C@]12Oc1cc(O)cc(OC)c1C2=O | inactive | inactive | 0 | inactive |  |  | 
3 | COC1=CC(=O)C[C@@H](C)[C@]12Oc1c(Cl)c(OC)cc(OC)c1C2=O [GRISEOFULVIN] |  | inactive | 35 |  | 48.5 | 6.4 | 10 to 25
4 | COC1=CC(=O)C[C@@H](C)[C@]12Oc1c(Cl)c(OC)c(F)c(OC)c1C2=O | inactive | inactive | 23 | inactive |  |  | 
5 | COC1=CC(=O)[C@H](O)[C@@H](C)[C@]12Oc1cc(OC)c(F)c(OC)c1C2=O | inactive | inactive | 0 | inactive |  |  | 
6 | COC1=CC(=O)[C@H](O)[C@@H](C)[C@]12Oc1c(F)c(OC)cc(OC)c1C2=O | inactive | inactive | 0 | inactive |  |  | 
7 | COC1=CC(=O)C[C@@H](C)[C@]12Oc1c(F)c(OC)cc(OC)c1C2=O | inactive | inactive | 34 |  |  | 22 | 10 to 25
8 | COC1=CC(=O)C[C@@H](C)[C@]12Oc1cc(OC)c(F)c(OC)c1C2=O | inactive | inactive | 0 | inactive |  |  | 
9 | COC1=CC(=O)C[C@@H](C)[C@]12Oc1cc(OC)cc(OC)c1C2=O | inactive | inactive | 0 | inactive |  |  | 
10 | COC1=CC(=O)[C@H](O)[C@@H](C)[C@]12Oc1cc(OC)cc(OC)c1C2=O | inactive | inactive | 0 | inactive |  |  | 
11 | COC1=CC(=O)[C@H](O)[C@@H](C)[C@]12Oc1c(Cl)c(OC)cc(OC)c1C2=O | inactive | inactive | 0 | inactive |  |  | 
12 | COC1=CC(=O)C2=C(O[C@]3(C2=O)C(OC)=CC(=O)C[C@H]3C)C1(F)Cl (mixture of isomers) | inactive | inactive | 0 | inactive |  |  | 
